This is an account of results in ChEMBL document CHEMBL1137162, “The development of novel inhibitors of tumor necrosis factor-alpha (TNF-alpha) production based on substituted [5,5]-bicyclic pyrazolones” (Bioorg Med Chem Lett, 2004).

The test system of the first test is THP-1. Put plainly: inhibitory potency against human Tumor necrosis factor, alpha production in THP-1cells. The class given is functional, cell-based. The procedure, abridged:
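Human monocytic THP-1 cells (2.0 × 10^5/well), duplicate cultures, preincubated 15 min with or without inhibitor over a concentration range, then stimulated with LPS (2 μg/mL). TNF-α released measured by ELISA 4 h after stimulation; cell viability after the 4 h incubation checked by MTS assay.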
Compound `O=c1c(-c2ccc(F)cc2)c(-c2ccnc(NCc3ccncc3)n2)n2n1CC1(C2)OCCO1` showed an IC50 of 1 µM.

`O=c1c(-c2ccc(F)cc2)c(-c2ccnc(NCc3ccc(F)cc3)n2)n2n1CC1(C2)OCCO1`: the midpoint of inhibition, the IC50, lay at 0.29 µM.

`Nc1ccccc1CNc1nccc(-c2c(-c3ccc(F)cc3)c(=O)n3n2CC2(C3)OCCO2)n1` returned an IC50 of 0.101 µM.

Compound `COC[C@H](C)Nc1nccc(-c2c(-c3ccc(F)cc3)c(=O)n3n2CC2(C3)OCCCO2)n1` displayed an IC50 of 0.036 µM.

Compound `O=c1c(-c2ccc(F)cc2)c(-c2ccnc(NCc3cccc(C(F)(F)F)c3)n2)n2n1CC1(C2)OCCO1` registered an IC50 of 0.197 µM.

Turning to `COCC(C)Nc1nccc(-c2c(-c3ccc(F)cc3)c(=O)n3n2CC(OC)C3)n1` (racemic), the IC50 amounted to 0.015 µM.

On to `O=c1c(-c2ccc(F)cc2)c(-c2ccnc(NCc3ccccn3)n2)n2n1CC1(C2)OCCO1`, for which the IC50 came to 0.148 µM.

Compound `O=c1c(-c2ccc(F)cc2)c(-c2ccnc(NCc3cccc(F)c3)n2)n2n1CC1(C2)OCCO1` registered an IC50 of 0.013 µM.

Take `O=c1c(-c2ccc(F)cc2)c(-c2ccnc(NCc3ccccc3F)n2)n2n1CC1(C2)OCCO1`: the half-maximal inhibitory concentration (IC50) amounted to 0.008 µM.

On to `CN(C)C1Cn2c(-c3ccnc(Oc4ccccc4)n3)c(-c3ccc(F)cc3)c(=O)n2C1` (stereo not drawn), for which the IC50 came out at 0.177 µM.

On to `O=c1c(-c2ccc(F)cc2)c(-c2ccnc(Oc3ccccc3)n2)n2n1CC(N1CCOCC1)C2` (stereo not drawn), for which the IC50 turned out to be 0.313 µM.

Take `Nc1ccc(CNc2nccc(-c3c(-c4ccc(F)cc4)c(=O)n4n3CC3(C4)OCCO3)n2)cc1`: inhibition was half-maximal at 0.161 µM (IC50).

Regarding `Cc1ccccc1CNc1nccc(-c2c(-c3ccc(F)cc3)c(=O)n3n2CC2(C3)OCCO2)n1`, half-maximal inhibition (IC50) required 0.019 µM.

Compound `O=c1c(-c2ccc(F)cc2)c(-c2ccnc(Oc3ccccc3)n2)n2n1CC1(C2)OCCO1` gave an IC50 of 0.038 µM.

Compound `C[C@H](Nc1nccc(-c2c(-c3ccc(F)cc3)c(=O)n3n2CC2(C3)OCCO2)n1)C(C)(C)O` registered an IC50 of 0.009 µM.

Turning to `COCC(C)Nc1nccc(-c2c(-c3ccc(F)cc3)c(=O)n3n2CC(OC)C3)n1` (single isomer, unassigned), the IC50 worked out at 0.02 µM.

`O=c1c(-c2ccc(F)cc2)c(-c2ccnc(Oc3ccccc3)n2)n2n1CC(N1CCNCC1)C2` (stereo not drawn) had an IC50 of 0.5 µM.

`O=c1c(-c2ccc(F)cc2)c(-c2ccnc(NCc3cccnc3)n2)n2n1CC1(C2)OCCO1` showed an IC50 of 0.427 µM.

`O=c1c(-c2ccc(F)cc2)c(-c2ccnc(Oc3ccccc3)n2)n2n1CC(N1CCCC1)C2` (stereo not drawn) yielded an IC50 of 0.327 µM.

`O=c1c(-c2ccc(F)cc2)c(-c2ccnc(Oc3ccccc3)n2)n2n1CC1(C2)OCCCO1` came in with a 50% inhibitory concentration (IC50) of 0.069 µM.

`COC[C@H](C)Nc1nccc(-c2c(-c3ccc(F)cc3)c(=O)n3n2CC2(C3)OCCO2)n1` gave a concentration for half-maximal inhibition (IC50) of 0.036 µM.

`COC(=O)OC1Cn2c(-c3ccnc(Oc4ccccc4)n3)c(-c3ccc(F)cc3)c(=O)n2C1` (stereo not drawn) came in with an IC50 of 0.181 µM.

Compound `O=c1c(-c2ccc(F)cc2)c(-c2ccnc(NCc3ccccc3)n2)n2n1CC1(C2)OCCCO1` had an IC50 of 0.031 µM.

Compound `O=c1c(-c2ccc(F)cc2)c(-c2ccnc(NCc3ccc(F)cc3)n2)n2n1CC1(C2)OCCCO1` gave an IC50 of 0.63 µM.

The compound `Cc1ccc(CNc2nccc(-c3c(-c4ccc(F)cc4)c(=O)n4n3CC3(C4)OCCO3)n2)cc1` came in with an IC50 of 0.293 µM.

`O=c1c(-c2ccc(F)cc2)c(-c2ccnc(NCc3ccccc3)n2)n2n1CC1(C2)OCCO1` came in with an IC50 of 0.011 µM.

`Cc1cccc(CNc2nccc(-c3c(-c4ccc(F)cc4)c(=O)n4n3CC3(C4)OCCO3)n2)c1` displayed a 50% inhibitory concentration (IC50) of 0.04 µM.

`C[C@H](Nc1nccc(-c2c(-c3ccc(F)cc3)c(=O)n3n2CC2(C3)OCCCO2)n1)c1ccccc1` displayed an IC50 of 0.012 µM.

Consider `C[C@@H](Nc1nccc(-c2c(-c3ccc(F)cc3)c(=O)n3n2CC(O)C3)n1)c1ccccc1` (stereo partly drawn), for which inhibition was half-maximal at 0.005 µM (IC50).

On to `O=c1c(-c2ccc(F)cc2)c(-c2ccnc(Oc3ccccc3)n2)n2n1CC(N1CCCCC1)C2` (stereo not drawn), for which it took 0.297 µM to reach half-maximal inhibition (IC50).

In turn, `O=c1c(-c2ccc(F)cc2)c(-c2ccnc(NCc3ccccc3C(F)(F)F)n2)n2n1CC1(C2)OCCO1` came in with an IC50 of 0.017 µM.

In the case of `C[C@H](Nc1nccc(-c2c(-c3ccc(F)cc3)c(=O)n3n2CC2(C3)OCCO2)n1)c1ccccc1`, the IC50 turned out to be 0.002 µM.

As for `COC[C@H](C)Nc1nccc(-c2c(-c3ccc(F)cc3)c(=O)n3n2CC(OC)C3)n1` (stereo partly drawn), the IC50 was determined as 0.013 µM.

Regarding `O=c1c(-c2ccc(F)cc2)c(-c2ccnc(NCc3ccc(C(F)(F)F)cc3)n2)n2n1CC1(C2)OCCO1`, the IC50 amounted to 1 µM.

The test system of the next test is Rattus norvegicus. Put plainly: Percent reduction in joint damage as compared to the control at 25 mg/Kg. It counts as functional. The method in brief:
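Rat iodoacetate osteoarthritis model; groups of 15 animals dosed orally BID (~every 12 h) for 7 days at 25 mg/kg or vehicle (2.5 mL/kg). Sacrifice on day 22; left joint disarticulated, fixed in 10% formalin 24–48 h, tibial cartilage surface imaged by image analysis. Joint damage expressed as % reduction versus vehicle; significance at P < 0.05.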
The compound `COCC(C)Nc1nccc(-c2c(-c3ccc(F)cc3)c(=O)n3n2CC(OC)C3)n1` (racemic) registered a Reduction of 28%.

The compound `C[C@H](Nc1nccc(-c2c(-c3ccc(F)cc3)c(=O)n3n2CC2(C3)OCCO2)n1)C(C)(C)O` came in with a Reduction of 18%.

Compound `COC[C@H](C)Nc1nccc(-c2c(-c3ccc(F)cc3)c(=O)n3n2CC2(C3)OCCO2)n1` returned a Reduction of 17%.

Take `C[C@H](Nc1nccc(-c2c(-c3ccc(F)cc3)c(=O)n3n2CC2(C3)OCCO2)n1)c1ccccc1`: the Reduction is 27%.
